Several values for one entry are separate records, joined by “and”; a condition that tells them apart may be missing. Equal entries are not always repeated.
Experiments:
[1] = Partition coefficient, log P of the compound; format: physicochemical; settings: octanol/water
SW-620 = experiment: Cytotoxicity against human SW620 cells assessed as cell growth after 48 hrs by sulforhodamine B assay; format: functional, cell-based
In short: (§1)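 Log-phase cells seeded at 10^4/well and allowed to attach for 24 h at 37 °C, 5% CO2. Exposed for 48 h to 0.1–100 (1:10 serial dilutions), four replicate wells per condition. Fixed with cold 50% TCA for 1 h at 4 °C, stained with sulforhodamine B, dye dissolved in Tris, OD read at 540 nm. Blank-subtracted growth expressed relative to untreated cells (100%); IC50 reported.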

DU-145 = experiment: Cytotoxicity against human DU145 cells assessed as cell growth after 48 hrs by sulforhodamine B assay; format: functional, cell-based; in short: as §1
PC-3 = experiment: Cytotoxicity against human PC3 cells assessed as cell growth after 48 hrs by sulforhodamine B assay; format: functional, cell-based; in short: as §1

Row | logP [1] | SMILES | IC50 (SW-620; Homo sapiens, SW-620, 48 h) [µM] | IC50 (DU-145; Homo sapiens, DU-145, 48 h) [µM] | IC50 (PC-3; Homo sapiens, PC-3, 48 h) [µM] | IC50 (SW-620; sw-620) [µM] | IC50 (DU-145; du-145) [µM] | IC50 (PC-3; pc-3)
1 | 1.41 | C[C@H]1CC[C@@H]2[C@@H](OC(=O)[C@]23CC(c2ccccc2)=NO3)[C@]2(C)C(=O)C=C[C@@]12O | 45.4 | 39.8 | 46 |  |  | 
2 | 1.51 | C[C@H]1CC[C@@H]2[C@@H](OC(=O)[C@]23CC(c2ccc(N(C)C)cc2)=NO3)[C@]2(C)C(=O)C=C[C@@]12O | 5.1 | 4.5 | 6.3 |  |  | 
3 | 3.15 | C[C@H]1CC[C@@H]2[C@@H](OC(=O)[C@]23CC(c2ccc([N+](=O)[O-])cc2)N(c2ccccc2)O3)[C@]2(C)C(=O)C=C[C@@]12O (mixture of isomers) |  |  |  |  |  | 
4 | 3.19 | C[C@H]1CC[C@@H]2[C@@H](OC(=O)[C@]23CC(c2ccccc2)N(c2ccccc2)O3)[C@]2(C)C(=O)C=C[C@@]12O (mixture of isomers) |  |  |  |  |  | 
5 | 3.25 | COc1cccc(C2C[C@@]3(ON2c2ccccc2)C(=O)O[C@@H]2[C@H]3CC[C@H](C)[C@]3(O)C=CC(=O)[C@@]23C)c1 (mixture of isomers) |  |  |  |  |  | 
6 | 3.64 | Cc1ccccc1C1C[C@@]2(ON1c1ccccc1)C(=O)O[C@@H]1[C@H]2CC[C@H](C)[C@]2(O)C=CC(=O)[C@@]12C (mixture of isomers) |  |  |  |  |  | 
7 | 4 | C[C@H]1CC[C@@H]2[C@@H](OC(=O)[C@]23CC(c2ccc(Br)cc2)N(c2ccccc2)O3)[C@]2(C)C(=O)C=C[C@@]12O (mixture of isomers) |  |  |  |  |  | 
8 | 3.25 | COc1ccc(C2C[C@@]3(ON2c2ccccc2)C(=O)O[C@@H]2[C@H]3CC[C@H](C)[C@]3(O)C=CC(=O)[C@@]23C)cc1 (mixture of isomers) |  |  |  |  |  | 
9 | 3.35 | C[C@H]1CC[C@@H]2[C@@H](OC(=O)[C@]23CC(c2ccccc2F)N(c2ccccc2)O3)[C@]2(C)C(=O)C=C[C@@]12O (mixture of isomers) |  |  |  |  |  | 
10 | 3.87 | C[C@H]1CC[C@@H]2[C@@H](OC(=O)[C@]23CC(c2cccc(Cl)c2)N(c2ccccc2)O3)[C@]2(C)C(=O)C=C[C@@]12O (mixture of isomers) |  |  |  |  |  | 
11 | 3.87 | C[C@H]1CC[C@@H]2[C@@H](OC(=O)[C@]23CC(c2ccccc2Cl)N(c2ccccc2)O3)[C@]2(C)C(=O)C=C[C@@]12O (mixture of isomers) |  |  |  |  |  | 
12 | 3.35 | C[C@H]1CC[C@@H]2[C@@H](OC(=O)[C@]23CC(c2ccc(F)cc2)N(c2ccccc2)O3)[C@]2(C)C(=O)C=C[C@@]12O (mixture of isomers) |  |  |  |  |  | 
13 | 3.87 | C[C@H]1CC[C@@H]2[C@@H](OC(=O)[C@]23CC(c2ccc(Cl)cc2)N(c2ccccc2)O3)[C@]2(C)C(=O)C=C[C@@]12O (mixture of isomers) |  |  |  |  |  | 
14 | 3.98 | COc1ccc(C2C[C@@]3(ON2c2ccccc2)C(=O)O[C@@H]2[C@H]3CC[C@H](C)[C@]3(O)C=CC(=O)[C@@]23C)cc1Br (mixture of isomers) |  |  |  |  |  | 
15 | 4.45 | C[C@H]1CC[C@@H]2[C@@H](OC(=O)[C@]23CC(c2c(Cl)cccc2Cl)N(c2ccccc2)O3)[C@]2(C)C(=O)C=C[C@@]12O (mixture of isomers) |  |  |  |  |  | 
16 | 2.94 | C[C@H]1CC[C@@H]2[C@@H](OC(=O)[C@]23CC(c2ccc(C#N)cc2)N(c2ccccc2)O3)[C@]2(C)C(=O)C=C[C@@]12O (mixture of isomers) |  |  |  |  |  | 

Second part, the compound before the results:

Row | SMILES | logP [1] | IC50 (SW-620; Homo sapiens, SW-620, 48 h) [µM] | IC50 (DU-145; Homo sapiens, DU-145, 48 h) [µM] | IC50 (PC-3; Homo sapiens, PC-3, 48 h) [µM] | IC50 (SW-620; sw-620) [µM] | IC50 (DU-145; du-145) [µM] | IC50 (PC-3; pc-3)
17 | C[C@H]1CC[C@@H]2[C@@H](OC(=O)[C@]23CC(c2cccc(F)c2)N(c2ccccc2)O3)[C@]2(C)C(=O)C=C[C@@]12O (mixture of isomers) | 3.35 |  |  |  |  |  | 
18 | COc1ccc(C2C[C@@]3(ON2c2ccccc2)C(=O)O[C@@H]2[C@H]3CC[C@H](C)[C@]3(O)C=CC(=O)[C@@]23C)cc1Br (some centres undefined) |  | 6.8 | 6.3 | 5.7 | 9 | 5.4 | 8.1 µM
19 | COc1ccc(C2=NO[C@]3(C2)C(=O)O[C@@H]2[C@H]3CC[C@H](C)[C@]3(O)C=CC(=O)[C@@]23C)cc1OC | 1.06 | 86 | 84 | 25 |  |  | 
20 | C[C@H]1CC[C@@H]2[C@@H](OC(=O)[C@]23CC(c2c(F)c(F)c(F)c(F)c2F)N(c2ccccc2)O3)[C@]2(C)C(=O)C=C[C@@]12O (some centres undefined) |  | 3 | 9.3 | 5.6 | 5.5 | 6.1 | 5 µM
21 | Cc1ccccc1N1C[C@]12C(=O)O[C@@H]1[C@H]2CC[C@H](C)[C@]2(O)C=CC(=O)[C@@]12C | 1.83 | 22 | 30 | 12.5 |  |  | 
22 | C[C@H]1CC[C@@H]2[C@@H](OC(=O)[C@]23CC(c2ccccc2)N(c2ccccc2)O3)[C@]2(C)C(=O)C=C[C@@]12O (some centres undefined) |  | 5.3 | 5.6 | 5.7 | 6 | 6.5 | 9 µM
23 | C[C@H]1CC[C@@H]2[C@@H](OC(=O)[C@]23CC(c2ccc([N+](=O)[O-])cc2)N(c2ccccc2)O3)[C@]2(C)C(=O)C=C[C@@]12O (some centres undefined) |  | 5.7 | 5.6 | 8.4 | 5.1 | 6 | 9.3 µM
24 | C[C@H]1CC[C@@H]2[C@@H](OC(=O)[C@]23CC(c2ccc(F)cc2)N(c2ccccc2)O3)[C@]2(C)C(=O)C=C[C@@]12O (some centres undefined) |  | 7.3 | 6.4 |  | 6 | 5 | 5.7 µM and 12 µM
25 | C[C@H]1CC[C@@H]2[C@@H](OC(=O)[C@]23CC(c2ccc(Br)cc2)N(c2ccccc2)O3)[C@]2(C)C(=O)C=C[C@@]12O (some centres undefined) |  | 6.7 | 5.3 |  | 8.1 | 4.2 | 5.8 µM and 2.3 µM
26 | C[C@H]1CC[C@@H]2[C@@H](OC(=O)[C@]23CC(c2ccc(Cl)cc2)N(c2ccccc2)O3)[C@]2(C)C(=O)C=C[C@@]12O (some centres undefined) |  | 7.5 | 7 | 7.8 | 5.1 | 6 | 12 µM
27 | Cc1ccc(C2C[C@@]3(ON2c2ccccc2)C(=O)O[C@@H]2[C@H]3CC[C@H](C)[C@]3(O)C=CC(=O)[C@@]23C)cc1 (mixture of isomers) | 3.64 |  |  |  |  |  | 
28 | C[C@H]1CC[C@@H]2[C@@H](OC(=O)[C@]23CC(c2cccc(F)c2)N(c2ccccc2)O3)[C@]2(C)C(=O)C=C[C@@]12O (some centres undefined) |  | 4.8 | 5 | 4.8 | 5.1 | 8.1 | 9 µM
29 | C[C@H]1CC[C@@H]2[C@@H](OC(=O)[C@]23CC(c2c(Cl)cccc2Cl)N(c2ccccc2)O3)[C@]2(C)C(=O)C=C[C@@]12O (some centres undefined) |  | 3 | 9 | 2.4 | 5 | 6.3 | 4.2 µM
30 | Cc1ccccc1C1C[C@@]2(ON1c1ccccc1)C(=O)O[C@@H]1[C@H]2CC[C@H](C)[C@]2(O)C=CC(=O)[C@@]12C (some centres undefined) |  | 12 | 4.5 | 15 | 9 | 5.1 | 
31 | C[C@H]1CC[C@@H]2[C@@H](OC(=O)[C@]23CC(c2ccccc2Cl)N(c2ccccc2)O3)[C@]2(C)C(=O)C=C[C@@]12O (some centres undefined) |  | 5.5 | 6 | 3.5 | 9.2 | 4.1 | 6.3 µM
32 | C[C@H]1CC[C@@H]2[C@@H](OC(=O)[C@]23CC(c2ccccc2F)N(c2ccccc2)O3)[C@]2(C)C(=O)C=C[C@@]12O (some centres undefined) |  | 9 | 4.1 | 2.7 | 10.2 | 6 | 2.5 µM
33 | C[C@H]1CC[C@@H]2[C@@H](OC(=O)[C@]23CC(c2cccc(Cl)c2)N(c2ccccc2)O3)[C@]2(C)C(=O)C=C[C@@]12O (some centres undefined) |  | 6.1 | 7.4 | 8.2 | 10.5 | 6 | 12 µM
34 | C[C@H]1CC[C@@H]2[C@@H](OC(=O)[C@]23CC(c2c(F)c(F)c(F)c(F)c2F)N(c2ccccc2)O3)[C@]2(C)C(=O)C=C[C@@]12O (mixture of isomers) | 3.72 |  |  |  |  |  | 
35 | COc1ccc(C2C[C@@]3(ON2c2ccccc2)C(=O)O[C@@H]2[C@H]3CC[C@H](C)[C@]3(O)C=CC(=O)[C@@]23C)cc1 (some centres undefined) |  | 7.3 | 6.4 | 5.7 | 4.2 | 7.1 | 6 µM
36 | Cc1ccc(C2C[C@@]3(ON2c2ccccc2)C(=O)O[C@@H]2[C@H]3CC[C@H](C)[C@]3(O)C=CC(=O)[C@@]23C)cc1 (some centres undefined) |  | 8.7 | 8.1 | 8.5 | 9 | 6.3 | 9.1 µM
37 | C[C@H]1CC[C@@H]2[C@@H](OC(=O)[C@]23CC(c2c(F)cccc2F)N(c2ccccc2)O3)[C@]2(C)C(=O)C=C[C@@]12O (some centres undefined) |  | 5 | 12 | 2.5 | 7.2 | 9 | 2.3 µM
38 | C[C@H]1CC[C@@H]2[C@@H](OC(=O)[C@]23CC(c2ccc(C#N)cc2)N(c2ccccc2)O3)[C@]2(C)C(=O)C=C[C@@]12O (some centres undefined) |  | 4.8 | 5 | 4.8 | 5 | 7 | 9.1 µM
39 | COc1cccc(C2C[C@@]3(ON2c2ccccc2)C(=O)O[C@@H]2[C@H]3CC[C@H](C)[C@]3(O)C=CC(=O)[C@@]23C)c1 (some centres undefined) |  | 7.5 | 10 | 12 | 6.6 | 11 | 9 µM
40 | C[C@H]1CC[C@@H]2[C@@H](OC(=O)[C@]23CC(c2c(F)cccc2F)N(c2ccccc2)O3)[C@]2(C)C(=O)C=C[C@@]12O (mixture of isomers) | 3.42 |  |  |  |  |  | 

Reference: ChEMBL document CHEMBL1806428, “Design and synthesis of spiro derivatives of parthenin as novel anti-cancer agents” (Eur J Med Chem, 2011)
